Source: ChEMBL document CHEMBL1149300, “Novel retinoic acid metabolism blocking agents endowed with multiple biological activities are efficient growth inhibitors of human breast and prostate cancer cells in vitro and a human breast tumor xenograft in nude mice” (J Med Chem, 2004)
Calls of active or inactive are those of the source. The rule behind the calls is not given here.

What was measured:
MDA-MB-231 = test: Growth inhibition of human MDA-MB-231 cells up to 10 uM after 6 days by MTT assay; assay type: functional, cell-based
MCF7 [1] = test: Reduction of tumor growth in MCF7 cells xenografted ovariectomized mouse at 0.033 mmol/kg, sc for 6 weeks relative to control; assay type: functional; conditions: Homo sapiens
Procedure, shortened: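 Female ovariectomized nude mice received estrogen pellets. MCF-7 cells (2 × 10^6 in Matrigel) were injected sc into both flanks and grown 4-5 weeks to 200-300 mm3. Groups of n = 5 were dosed sc once daily, 6 days/week for 6 weeks, vehicle 0.3% HPC, 200 µL. Tumors were measured weekly by caliper, volume = (4/3)πr1²r2, and change was compared with vehicle controls.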

MCF7 [2] = test: Antiproliferative effect against human MCF7 cells; assay type: functional, cell-based
Procedure, shortened: (§1)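 MCF-7 (IMEM, 5% FBS) or T47D (RPMI 1640, 10% FBS) cells, 1 × 10^4 per well, adhered ~18 h, then exposed to 0.0001-10 µM drug (ethanol) for 6 days with media and drug renewed on day 4. MTT for 2 h, formazan dissolved in DMSO, A540. Triplicate wells, 2-3 experiments; IC50 by nonlinear regression.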

Mesocricetus auratus = species: Mesocricetus auratus; test: Inhibition of ATRA hydroxylase in Syrian golden hamster liver microsome assessed ATRA metabolism using [11.12-3H]-ATRA; assay type: microsomes
Procedure, shortened: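 Microsomes from male Syrian golden hamster liver, or from T47D cells pretreated with 1 µM ATRA. Incubation in 0.1 M phosphate buffer pH 7.4 with NADPH, MgCl2 and BSA, inhibitor in DMSO; 3 min preincubation at 37 °C, then [11,12-3H]-ATRA for 30 min at 37 °C under oxygen. Ethyl acetate extraction, reverse-phase HPLC with radiometric detection; percent polar metabolites; IC50 from dose-response curves.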

MCF7 [3] = test: Growth inhibition of human MCF7 cells after 6 days by MTT assay; assay type: functional, cell-based; conditions: MCF7, 144 h; procedure, shortened: as §1
T47D = test: Growth inhibition of human T47D cells after 6 days by MTT assay; assay type: functional, cell-based; conditions: 144 h; procedure, shortened: as §1
[4] = Displacement of [11,12-3H]ARTA from RARgamma; parameters: species or system Homo sapiens
Procedure, shortened: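 Recombinant S-Tag RARα, RARβ or RARγ fusion protein extracts (10-30 µg/mL total protein) in HEPES pH 7.9 binding buffer. Incubated with 1 nM [3H]all-trans-RA and 0-500 nM test compound for 3 h at 27 °C. Nonspecific binding measured with a 200-fold excess of unlabeled RA; IC50 from dose-response curves, at least two experiments.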

LNCaP = test: Growth inhibition of human LNCaP cells after 6 days by MTT assay; assay type: functional, cell-based; conditions: 144 h
Procedure, shortened: (§2)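 LNCaP cells (1 × 10^4) on poly-L-lysine-coated wells, attached 36 h; PC-3 cells (1 × 10^4), uncoated, attached 24 h; both in RPMI 1640. Treated with a concentration range of drug for 6 days, medium changed every 3 days. MTT read-out at 540 nm; IC50 by nonlinear regression from at least two experiments.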

PC-3 = test: Growth inhibition of human PC3 cells after 6 days by MTT assay; assay type: functional, cell-based; conditions: PC-3, 144 h; procedure, shortened: as §2

IC50 (MCF7 [2]): 584 nM
Km (Mesocricetus auratus): 0.16 µM
IC50 (MCF7 [3]): 580 nM
IC50 (T47D): 6 nM
IC50 [4]: 10 nM
IC50 (LNCaP): 10000 nM
IC50 (PC-3): 2000 nM
Structure (SMILES): CC1=C(/C=C/C(C)=C/C=C/C(C)=C/C(=O)O)C(C)(C)CCC1 [TRETINOIN]
Activity (MDA-MB-231): inactive
Activity (MCF7 [1]): inactive
